pIC50, pKi: −log10 of the molar value. Activity calls are given as the source filed them. The rule behind the calls is not given here.
Tests used:
[1] = biological target: Glutamate NMDA receptor; Grin1/Grin2c (Rattus norvegicus, UniProt P35439+Q00961); experiment: Antagonist activity at recombinant rat GluN1a/GluN2C expressed in Xenopus laevis oocytes assessed as inhibition of glycine/glutamate-mediated current responses by two-electrode voltage clamp method; format: cell-based
Procedure, shortened: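 Xenopus oocytes were injected with rat GluN1 and GluN2A–D cRNA (1:2) and recorded 2–6 days later by TEVC at room temperature, −40 mV, in Ba2+-containing recording solution, pH 7.4. Currents were evoked by 100 μM glycine plus glutamate at 2–3× EC50: 10 μM for GluN2A, 3 μM for GluN2B and GluN2C, 1 μM for GluN2D. IC50 from Hill fits per oocyte; Ki estimated.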

Mus musculus [2] = organism: Mus musculus; experiment: Antagonist activity at NMDA receptor in Nras driven p53 deficient mouse HCC cell membranes assessed as potentiation of 5 uM sorafenib-mediated antiproliferative activity by measuring cell viability at 100 uM after 72 hrs by resazurin assay (reference value: […] +/- […]%)
Mus musculus [3] = organism: Mus musculus; experiment: Antagonist activity at NMDA receptor in Nras driven p53 deficient mouse HCC cell membranes assessed as inhibition of NMDA-induced intracellular Ca2+ transients at 25 to 40 uM […] by fluo-4AM dye-based fluorescence assay
Procedure, shortened: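 Mouse HCC cells were loaded with Fluo-4-AM (5 μM, 45 min), then washed out for 20 min in HEPES-buffered saline, pH 7.4. Ca2+ transients were evoked by 15 s applications of 150 μM NMDA via fast perfusion. This was done alone or with antagonist at 25 or […] μM, imaged at 495 nm excitation. Data were scored as % responding, mean ± SEM, n=5.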

Plasma [4] = experiment: AUC (0 to 240 mins) in mouse plasma at 10 mg/kg, ip administered as bolus dose by LC-MS/MS analysis; format: ADME, organism-based; set-up: time < 4 hr, dose 10 mg/kg, route intraperitoneal; details: in vivo, 4 h
Procedure, shortened: (§1)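 Adult male mice (25 ± 5 g) given a single 10 mg/kg i.p. bolus, prepared as a 5.0 mM solution in 0.9% NaCl. Animals were decapitated at five time points between 10 and 240 min. Plasma was precipitated with acetonitrile containing internal standard. Brain and liver were homogenized in water (1:3) and precipitated the same way. Analysis by LC-MS/MS, with AUC0–240, Cmax, tmax, t½β and liver/plasma ratio derived from the concentration-time data.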

Mus musculus [5] = organism: Mus musculus; experiment: Antagonist activity at NMDA receptor in Nras driven p53 deficient mouse HCC cell membranes assessed as Abcc4 protein expression levels at 10 uM by […] analysis relative to control; set-up: scale not given: the % may be the effect or the level left
Procedure, shortened: (§2)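 Mouse Nras-driven p53−/− HCC cells in DMEM with 10% FBS, exposed 48 h with or without 10 μM antagonist, washed, pelleted and snap-frozen. Crude membrane fraction isolated. 50 μg protein reduced, alkylated, precipitated, then Lys-C digested (3 h, rt) and trypsin digested (1:100, 37°C, 16 h). One unique peptide per transporter quantified by multiplexed SRM/MRM LC-MS/MS against stable isotope-labelled standards. Unpaired two-tailed t-test versus control, n=4.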

Mus musculus [6] = organism: Mus musculus; experiment: Antagonist activity at NMDA receptor in Nras driven p53 deficient mouse HCC cell membranes assessed as decrease in Slc2a1 protein expression levels by measuring [14C]-D-glucose accumulation at 10 uM preincubated for 24 hrs followed by compound wash out and addition of [14C]-D-glucose measured after 5 mins by scintillation counting method relative to control; set-up: scale not given: the % may be the effect or the level left
Procedure, shortened: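 Nras p53−/− HCC cells (1 × 10⁵/well) were pretreated 24 h with or without 10 μM. They were then washed 3× in warm HBSS (choline chloride, pH 7.4) and incubated at 37 °C with probe in HBSS. Incubation was 30 min for [3H]-digoxin, 20 μM fluorescein or 10 μM sorafenib, and 5 min for [14C]-L-leucine or [14C]-D-glucose. Cells were washed ice-cold and lysed in 0.1 M NaOH. Read-out was scintillation, fluorescence or LC-MS/MS, normalized to protein.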

[7] = Liver to plasma partition coefficient in mouse at 10 mg/kg, ip administered as bolus dose by LC-MS/MS analysis; format: ADME, organism-based; details: other tissue; procedure, shortened: as §1
Liver = experiment: Tmax in mouse liver at 10 mg/kg, ip administered as bolus dose by LC-MS/MS analysis; format: ADME, organism-based; details: in vivo; procedure, shortened: as §1
Brain [8] = experiment: Tmax in mouse brain at 10 mg/kg, ip administered as bolus dose by LC-MS/MS analysis; format: ADME, organism-based; details: in vivo; procedure, shortened: as §1
Brain [9] = experiment: Drug uptake in mouse brain at 10 mg/kg, ip administered as bolus dose measured at 60 mins by LC-MS/MS analysis; format: ADME, organism-based; details: in vivo, 1 h; procedure, shortened: as §1
Mus musculus [10] = organism: Mus musculus; experiment: Antagonist activity at NMDA receptor in Nras driven p53 deficient mouse HCC cell membranes assessed as Slc7a5 protein expression levels at 10 uM by SMR/MRM analysis relative to control; set-up: scale not given: the % may be the effect or the level left
Procedure, shortened: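 Nras p53−/− mouse HCC cells were exposed to 10 μM for 48 h, washed, and pelleted. Crude membrane fractions (50 μg protein) were denatured in guanidine, reduced/alkylated and precipitated. They were then digested with Lys-C (rt, 3 h) and trypsin (37 °C, 16 h) with stable-isotope peptide standards. Slc7a5 was quantified by multiplexed SRM/MRM LC-MS/MS, one unique peptide per protein. Mean ± SEM, n=4, versus control.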

Brain [11] = experiment: Drug uptake in mouse brain at 100 uM administered via perfusion; details: in vivo, other
Plasma [12] = experiment: Elimination half life in mouse plasma at 10 mg/kg, ip administered as bolus dose by LC-MS/MS analysis; format: ADME, organism-based; details: in vivo; procedure, shortened: as §1
[13] = Displacement of [3H]-AMPA from AMPA receptor in Sprague-Dawley rat brain synaptosomes after 30 mins by scintillation counting method; format: subcellular
Mus musculus [14] = organism: Mus musculus; experiment: Antagonist activity at NMDA receptor in Nras driven p53 deficient mouse HCC cell membranes assessed as Abcb1 protein expression levels at 10 uM by […] analysis relative to control; set-up: scale not given: the % may be the effect or the level left; procedure, shortened: as §2
[15] = Displacement of [3H]-KA from KA receptor in Sprague-Dawley rat brain synaptosomes after 60 mins by scintillation counting method; format: subcellular
[16] = biological target: Glutamate receptor ionotropic, kainate 3 (Rattus norvegicus, UniProt P42264); experiment: Displacement of [3H]-KA from recombinant homomeric rat GluK3a receptor expressed in baculovirus infected Sf9 insect cell membranes by scintillation counting method
Mus musculus [17] = experiment: Toxicity in mouse assessed as behavioral changes at 10 mg/kg, ip administered as bolus dose; format: organism-based; details: in vivo
Mus musculus [18] = organism: Mus musculus; experiment: Antagonist activity at NMDA receptor in Nras driven p53 deficient mouse HCC cell membranes assessed as PGE2 levels at 10 uM after 24 hrs by LC-MS/MS method relative to control; set-up: scale not given: the % may be the effect or the level left
Procedure, shortened: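 Mouse Nras-driven p53−/− HCC cells in DMEM with 2 mM L-glutamine, 10% heat-inactivated FBS and penicillin/streptomycin. Cells incubated 24 h with or without antagonist, either without LPS or with 2.5 μg/mL LPS in the growth medium. Cells washed three times with ice-cold HBSS and lysed in acetonitrile on ice. PGE₂ in lysates measured by LC-MS/MS (LLOQ 1 nM) and expressed as % of control; n=3.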

Mus musculus [19] = organism: Mus musculus; experiment: Antagonist activity at NMDA receptor in Nras driven p53 deficient mouse HCC cell membranes assessed as potentiation of 1 uM sorafenib-mediated antiproliferative activity by measuring cell viability at 100 uM after 72 hrs by resazurin assay (reference value: […] +/- […]%)

Sequence of Glutamate NMDA receptor; Grin1/Grin2c (Q00961 whole entry, other chains not shown): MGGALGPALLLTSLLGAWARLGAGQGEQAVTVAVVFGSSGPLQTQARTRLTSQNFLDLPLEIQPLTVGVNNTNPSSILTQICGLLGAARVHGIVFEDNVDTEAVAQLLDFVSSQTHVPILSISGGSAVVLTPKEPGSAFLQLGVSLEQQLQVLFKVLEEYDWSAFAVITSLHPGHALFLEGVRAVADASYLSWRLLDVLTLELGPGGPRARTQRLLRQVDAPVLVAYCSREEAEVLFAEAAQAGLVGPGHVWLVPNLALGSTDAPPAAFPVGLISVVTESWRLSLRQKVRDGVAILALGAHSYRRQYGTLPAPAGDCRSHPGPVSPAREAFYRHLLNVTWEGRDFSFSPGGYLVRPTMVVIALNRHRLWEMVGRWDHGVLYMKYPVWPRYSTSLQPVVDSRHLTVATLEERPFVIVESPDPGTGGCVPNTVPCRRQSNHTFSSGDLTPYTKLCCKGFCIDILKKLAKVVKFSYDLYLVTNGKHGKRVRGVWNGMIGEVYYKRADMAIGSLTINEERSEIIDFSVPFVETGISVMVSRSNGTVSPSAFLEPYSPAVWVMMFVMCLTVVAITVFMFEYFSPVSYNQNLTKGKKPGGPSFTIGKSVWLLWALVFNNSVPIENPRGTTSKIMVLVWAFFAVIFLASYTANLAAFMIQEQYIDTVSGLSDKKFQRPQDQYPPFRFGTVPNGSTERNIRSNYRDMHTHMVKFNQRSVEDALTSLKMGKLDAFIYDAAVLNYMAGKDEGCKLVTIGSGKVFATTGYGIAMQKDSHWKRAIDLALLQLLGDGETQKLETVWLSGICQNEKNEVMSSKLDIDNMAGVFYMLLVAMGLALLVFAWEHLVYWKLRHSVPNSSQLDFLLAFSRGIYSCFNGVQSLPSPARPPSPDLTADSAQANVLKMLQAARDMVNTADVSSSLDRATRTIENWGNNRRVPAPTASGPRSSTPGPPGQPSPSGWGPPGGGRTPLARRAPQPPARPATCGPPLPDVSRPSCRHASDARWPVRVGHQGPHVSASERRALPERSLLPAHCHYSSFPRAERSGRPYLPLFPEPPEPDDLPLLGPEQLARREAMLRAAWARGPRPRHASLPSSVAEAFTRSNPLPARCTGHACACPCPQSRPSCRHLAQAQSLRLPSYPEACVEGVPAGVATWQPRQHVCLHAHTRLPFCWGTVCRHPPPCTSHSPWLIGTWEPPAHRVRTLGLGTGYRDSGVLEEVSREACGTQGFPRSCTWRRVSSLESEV
Sequence of Glutamate receptor ionotropic, kainate 3 (P42264 whole entry): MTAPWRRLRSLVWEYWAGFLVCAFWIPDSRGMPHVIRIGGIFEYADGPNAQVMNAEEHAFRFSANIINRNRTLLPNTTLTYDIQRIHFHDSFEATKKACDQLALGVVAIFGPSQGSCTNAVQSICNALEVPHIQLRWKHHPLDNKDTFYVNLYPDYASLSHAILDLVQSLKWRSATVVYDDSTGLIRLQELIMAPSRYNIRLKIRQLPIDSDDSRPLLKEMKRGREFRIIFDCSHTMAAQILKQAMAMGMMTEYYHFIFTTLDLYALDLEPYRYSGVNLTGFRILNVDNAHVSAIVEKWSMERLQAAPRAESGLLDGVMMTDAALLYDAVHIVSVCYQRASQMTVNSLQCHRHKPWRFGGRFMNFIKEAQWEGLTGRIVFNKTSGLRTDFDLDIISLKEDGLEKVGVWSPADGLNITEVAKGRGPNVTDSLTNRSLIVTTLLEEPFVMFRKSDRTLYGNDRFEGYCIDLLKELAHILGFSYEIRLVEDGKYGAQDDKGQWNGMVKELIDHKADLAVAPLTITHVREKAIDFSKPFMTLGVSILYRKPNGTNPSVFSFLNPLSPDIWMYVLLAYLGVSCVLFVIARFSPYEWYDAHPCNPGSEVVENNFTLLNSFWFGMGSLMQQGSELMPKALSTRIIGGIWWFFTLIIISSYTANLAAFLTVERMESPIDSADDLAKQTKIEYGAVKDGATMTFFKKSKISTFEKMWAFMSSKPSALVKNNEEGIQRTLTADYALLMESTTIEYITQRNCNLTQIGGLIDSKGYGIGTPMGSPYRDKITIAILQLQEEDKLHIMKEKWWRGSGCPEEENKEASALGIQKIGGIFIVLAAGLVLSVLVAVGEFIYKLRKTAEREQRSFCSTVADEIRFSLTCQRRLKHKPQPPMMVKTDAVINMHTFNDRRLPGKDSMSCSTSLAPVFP

Work on `Cl.O=C(O)c1cc([C@H]2CCN[C@@H]2C(=O)O)ccc1Cl` yielded a pIC50 [1] of 3.96, a pKi [1] of 4.62 and an Activity (Mus musculus [2]) of 35%. For the same molecule, the inhibition (Mus musculus [3]) was “Active”, the AUC (Plasma [4]) was 3020 nmol·min/g and the Activity (Mus musculus [5]) was 14%. It also gave an Activity (Mus musculus [6]) of 84%, a Kp [7] of 0.19 and a Tmax (Liver) of 30 min. For the same molecule, the Tmax (Brain [8]) was 30 min, the Drug uptake (Brain [9]) was 0.1 nmol/g and the Activity (Mus musculus [10]) was 24%. For the same molecule, the Drug uptake (Brain [11]) was 5 pmol/g, the “beta t1/2” value (Plasma [12]) was 30 min and the pIC50 [13] was less than 4.00. It also gave an Activity (Mus musculus [14]) of 39%, a pIC50 [15] of less than 4.00 and a pKi [16] of 3.88. The Activity (Mus musculus [17]) was “Non-Toxic”, the Activity (Mus musculus [18]) was 68% and the Activity (Mus musculus [19]) was 33%.
